Screening data as filed in PubChem BioAssay.
An excerpt weighted towards active compounds, which were near 2.8% of everything screened.
pPAFAH inh – inhibitors of human plasma PAF acetylhydrolase (pPAFAH) | Q13093 | inhibition, % at 3.39 µM | AID 463082 | hit rate 1.5% among 330,000 | recombinant pPAFAH, FP-rhodamine probe fluorescence polarization;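 active = inhibition above the mean inhibition across the screen plus 3 SD, cut at about 25% in these data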;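 note: inhibitors block binding of the rhodamine activity-based probe so polarization drops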
PAFAH1B2 FP inh – PAFAH1B2 (human) inhibition; hit rate 1.2% among 340,000; inhibition, % at 3.39 µM; P68402; AID 492953; recombinant PAFAH1B2, FP-rhodamine activity probe, fluorescence polarization;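 active = inhibition above the mean of all tested compounds plus 3 SD, cut at about 24% in these data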
HTRA1 inhibitor – inhibitors of human serine peptidase HTRA1 | recombinant HTRA1, FP-rhodamine activity-based probe, fluorescence polarization | hit rate 0.5% among 340,000 | AID 504803 | inhibition, % at 5.96 µM; in the data active = inhibition above about 36%
Target sequence (Q92743 whole entry, looked up): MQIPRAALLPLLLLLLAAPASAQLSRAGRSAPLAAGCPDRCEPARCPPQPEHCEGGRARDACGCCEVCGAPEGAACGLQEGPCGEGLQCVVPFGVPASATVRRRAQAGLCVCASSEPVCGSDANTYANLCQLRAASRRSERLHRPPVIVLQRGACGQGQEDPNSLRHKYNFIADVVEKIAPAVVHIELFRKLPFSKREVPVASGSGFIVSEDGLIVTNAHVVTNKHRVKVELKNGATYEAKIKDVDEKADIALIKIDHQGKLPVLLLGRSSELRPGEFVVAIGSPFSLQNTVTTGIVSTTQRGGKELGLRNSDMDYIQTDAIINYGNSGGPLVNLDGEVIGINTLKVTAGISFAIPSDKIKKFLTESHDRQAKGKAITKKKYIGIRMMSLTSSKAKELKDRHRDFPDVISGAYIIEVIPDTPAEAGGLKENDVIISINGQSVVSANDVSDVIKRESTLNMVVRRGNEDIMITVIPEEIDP
PAFAH1B3 inh – PAFAH1B3 (human) inhibition. hit rate 0.28% among 340,000. inhibition, % at 3.39 µM. recombinant PAFAH1B3, FP-rhodamine probe, fluorescence polarization. AID 492972;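 active = inhibition above the screen-wide average of all tested compounds plus 3 SD, cut at about 25% in these data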
PAFAH2 inh – inhibitors of human PAFAH2 | Q99487 | hit rate 0.99% among 340,000 | recombinant PAFAH2, FP-rhodamine activity probe, fluorescence polarization | inhibition, % at 3.39 µM | AID 492956;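 active = inhibition above the mean over all tested compounds plus 3 SD, cut at about 30% in these data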;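 note: inhibitors block probe labeling of enzyme so polarization drops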
ABHD4 inh – inhibits mouse alpha/beta hydrolase domain 4; Q8VD66; purified mABHD4, FP-Rh probe fluorescence polarization; hit rate 0.54% among 370,000; AID 720543; inhibition, % at 8.92 µM;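 active = inhibition exceeding the mean over every tested compound plus 3 SD, cut at about 30% in these data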
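System: mouse ABHD4 enzyme, wild type / Medium: HEPES pH 7.0, NaCl, Pluronic buffer / Reagent: FP-Rh activity-based fluorescent probe / Control set: S159A mutant high control, sample median low control / Detection: fluorescence polarization with parallel and perpendicular emission, 525/598 nm / Schedule: 45 min + 60 min at 25 °C / Compound dosing: 8.92 µM, single dose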
Each line names hits and unclear results; the compound was inactive in the other large screens.

COCCn1c(-c2ccc(-c3ccc([N+](=O)[O-])cc3Br)o2)nc2c1c(=O)[nH]c(=O)n2CC(C)C	pPAFAH inh 28.6
CCOC(=O)c1c(C)[nH]c(C(=O)OC(C)C(=O)NC2(C#N)CCCCC2)c1C (stereo not drawn)	none (no result: pPAFAH inh, PAFAH1B2 FP inh, PAFAH1B3 inh, PAFAH2 inh)
O=C(Nc1ccc(Cl)cc1)[C@@H]1[C@@H]2C(=O)N(c3ccc4ccccc4c3)C(=O)[C@@H]2[C@H]2C=CC=NN21	pPAFAH inh 29.4, PAFAH2 inh 32.8
O=C(COC(=O)c1ccc([N+](=O)[O-])s1)NNC(=O)c1ccccc1	PAFAH1B3 inh 35.6, PAFAH2 inh 36.0 (no result: ABHD4 inh)
COCc1cc(N2CCN(C(=O)OC(C)(C)C)C[C@@H]2C)ccc1N1CCS(=O)(=O)CC1	none (no result: pPAFAH inh, PAFAH1B2 FP inh, HTRA1 inhibitor, PAFAH1B3 inh, PAFAH2 inh)
O=S(=O)(c1cccs1)N1CCC(c2cn3ccccc3n2)CC1	none (no result: pPAFAH inh, PAFAH1B2 FP inh, HTRA1 inhibitor, PAFAH1B3 inh, PAFAH2 inh)
COc1cc2cccc(OC)c(=O)c2c(O)c1OC	none
Cc1ccc(COc2ccc(/C=N/O)cc2)cc1	PAFAH1B2 FP inh 33
Cc1cccc(-c2cccc3c4c([nH]c23)[C@@H]2C[C@H](N(C)C(=O)c3ccccc3C)[C@H]([C@H](C)O)CN2CC4)c1	none (no result: pPAFAH inh, PAFAH1B2 FP inh, HTRA1 inhibitor, PAFAH1B3 inh, PAFAH2 inh)
COc1ccc(CNC2CCC23CCC(C)CC3)cc1 (stereo not drawn)	none (no result: pPAFAH inh, PAFAH1B2 FP inh, HTRA1 inhibitor, PAFAH1B3 inh, PAFAH2 inh)
C/C(N)=C(/C#N)C(=O)COC(=O)CSc1ccccc1	PAFAH1B2 FP inh 26.2
CC(=O)c1cc(-c2cccc([N+](=O)[O-])c2)c(=O)n2c1CCC2	none (no result: pPAFAH inh, PAFAH1B2 FP inh, HTRA1 inhibitor, PAFAH1B3 inh, PAFAH2 inh)
CCc1ccc(CNc2ccc3c(c2)ncn3CC)cc1	none
Cc1ccccc1CN1CCCCC(NC(=O)c2ccccc2)C1=O (stereo not drawn)	none (no result: pPAFAH inh, PAFAH1B2 FP inh, HTRA1 inhibitor, PAFAH1B3 inh, PAFAH2 inh)
CC(C)CC(C(=O)O)N1C(=O)C2C3CC(C2C1=O)C1C(c2ccccc2)c2sc(=O)[nH]c2SC31 (stereo not drawn)	PAFAH1B2 FP inh 40
CC(OC(=O)c1ccc([N+](=O)[O-])s1)C(=O)Nc1ncc(Cl)cc1Cl (stereo not drawn)	pPAFAH inh 26, PAFAH1B3 inh 30, PAFAH2 inh 30
CC(C)Cn1c(-c2cc([N+](=O)[O-])ccc2Cl)nc2c1c(=O)[nH]c(=O)n2Cc1ccccc1	pPAFAH inh 25.3
O=C(N1CCCCC1)C1(c2ccccc2)CCCCC1	PAFAH1B2 FP inh 30
O=C(NCc1cccnc1)/C(=C\c1ccc(-c2cccc(Cl)c2)o1)S(=O)(=O)c1ccccc1	pPAFAH inh 26
Cc1ccccc1CC(=O)N1CCN(S(=O)(=O)c2cccs2)CC1	none
COc1ccc(C(=O)C2(C(=O)NC3CCCC3)CC(c3ccccc3C(F)(F)F)=NO2)cc1 (stereo not drawn)	none (no result: pPAFAH inh, PAFAH1B2 FP inh, HTRA1 inhibitor, PAFAH1B3 inh, PAFAH2 inh)
COC(=O)C[C@@H]1CC[C@H]2[C@H](COc3ccc(NC(=O)C4CCC4)cc3C(=O)N2C)O1	none (no result: pPAFAH inh, PAFAH1B2 FP inh, HTRA1 inhibitor, PAFAH1B3 inh, PAFAH2 inh)
Cc1ccc(CSCCNS(=O)(=O)c2ccc(C)cc2)cc1	PAFAH1B2 FP inh 25
Cc1ccc(CN2CCCCC(NC(=O)Nc3ccccc3-c3ccccc3)C2=O)cc1 (stereo not drawn)	none (no result: pPAFAH inh, PAFAH1B2 FP inh, HTRA1 inhibitor, PAFAH1B3 inh, PAFAH2 inh)
NC(=O)Nc1ccc(C(=O)OCC(=O)Nc2sccc2C(N)=O)cc1	none (no result: pPAFAH inh)
O=C(NCc1cccnc1)/C(=C/c1ccc(-c2cccc(Cl)c2)o1)S(=O)(=O)c1ccccc1	none
CC(CCc1ccccc1)NC(=O)COC(=O)c1ccccc1Br (stereo not drawn)	none
CCOCC(=O)NC(=O)N1C[C@H]2CON(C)[C@H]2C[C@H]1c1ccc(OC)cc1	none (no result: pPAFAH inh, PAFAH1B2 FP inh, HTRA1 inhibitor, PAFAH1B3 inh, PAFAH2 inh)
O=C(N1CCOCC1)C1(c2ccccc2)CCCCC1	PAFAH1B2 FP inh 28
COCCn1c(=O)[nH]c(=O)c2c1nc(-c1ccc(-c3ccc(Cl)cc3[N+](=O)[O-])o1)n2Cc1ccccc1	pPAFAH inh 27.3
COCCn1c(-c2ccc(SC)cc2)nc2c1c(=O)[nH]c(=O)n2CC(C)C	none
Cc1ccc(NS(=O)(=O)c2ccc(C(=O)NCCN3CCOCC3)cc2)cc1	pPAFAH inh 25
N#CCC[C@H]1CC[C@]2(CCCN(C(=O)C3CCCC3)C2)O1	none (no result: pPAFAH inh, PAFAH1B2 FP inh, HTRA1 inhibitor, PAFAH1B3 inh, PAFAH2 inh)
CCOc1ccc2c(c1)c(C(C)=O)c(C)n2-c1ccccc1	pPAFAH inh 26.0
CCOc1ccc(NS(=O)(=O)c2ccc(C(=O)NCCN3CCOCC3)cc2)cc1	pPAFAH inh 32
NS(=O)(=O)c1cc(C(=O)O)cc(N2CCCC2)c1Oc1ccccc1	PAFAH1B2 FP inh 29
CC(=O)OC[C@]12CC[C@H]3[C@@](C)(CC[C@H]4C(C)(C)CCC[C@]34C)[C@@H]1C[C@H](C1=CC(=O)O[C@H]1OC(C)=O)O2	pPAFAH inh 50 (no result: PAFAH1B2 FP inh, HTRA1 inhibitor, PAFAH1B3 inh, PAFAH2 inh, ABHD4 inh)
